IC50 data for one compound are collected here from BindingDB's records for doi:10.1021/acs.jmedchem.8b00653 (Aix-Marseille University, 2018).

The assay concerns the target Bromodomain-containing protein 4 (Homo sapiens, UniProt O60885). Briefly: Inhibition of TEV cleavage site-fused-GST tagged BRD4(BD1) (unknown origin) using SGRGK(Ac)CGK(Ac)-GLGK(Ac)GGAK(Ac)RHRKVG-peptide after 3 hrs by HTRF assay. The gist of the method:
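GST-BRD4(BD1) purified on glutathione resin and by size exclusion; tetra-acetylated H4 peptide as ligand. Buffer 50 mM HEPES pH 7.5, 400 mM KF, 0.1% BSA, 0.5% DMSO final; 3 h at room temperature.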
Background: Time-resolved FRET reads energy transfer from a long-lived donor to a nearby acceptor.

Turning to `CCn1cnc2c1c(=O)[nH]c(=O)n2Cc1ccc(CNS(=O)(=O)c2ccc3c(c2)CCCC(=O)N3)cc1`, the IC50 came to 251 nM.

The IC50 is the concentration that inhibits the measured activity by half. Higher therefore signals weaker potency in that assay.
